Measured values as given in article PMC1915607 (Investigational New Drugs, 2007).
Several values for one entry are separate records, joined by “and”; a condition that tells them apart may be missing. Equal values may be shown once. Read-outs that look alike come from different tables or passages of the source. Marks after values point to notes of the source that are not given here.

Assays:
[1] = Urinary and faecal recovery; format: in vivo, human; conditions: for Radioactivity U/F ratio (urinary recovery relative to faecal recovery) / Recovery of ixabepilone in urine: 0–168 h; for Recovery of ixabepilone in urine: unchanged ixabepilone
[2] = phase I dose escalation study, 11 patients, 40 mg/m^2; cited from earlier work
[3] = Plasma pharmacokinetics of unchanged ixabepilone; format: in vivo, human
Method in brief: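 Eight advanced-cancer patients received a single 3 h IV infusion of 70 mg, 80 nCi [14C]-labelled test compound in Cremophor EL:ethanol diluted in Lactated Ringer's, with oral H1/H2 premedication. Blood was drawn 0–168 h and plasma was stored below −20°C. Parent was measured by isocratic LC-ESI-MS/MS (standard curve 2–500 ng/ml). Non-compartmental analysis gave AUCinf, CL=dose/AUCinf, and infusion-corrected Vss.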

[4] = phase II, cited from earlier work
CYP3A4/5 = conditions: cited from earlier work
[5] = Plasma pseudopharmacokinetics of total radioactivity; format: in vivo, human
Method in brief: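 Same dosing, with separate, simultaneous plasma samples taken to 168 h. Total radioactivity was measured by AMS after combustion with CuO at 900°C and graphitisation at 500–550°C. Natural 14C background was subtracted, and values were converted to equivalents via carbon content and specific activity. Quantitation limit was <4 DPM/ml. Non-compartmental pseudo-parameters were derived, and AUClast ratio = parent AUClast / TRA AUClast. Outliers were assessed by Dixon's Q test.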

[6] = Stability of [14C]-labelled ixabepilone; format: physicochemical
[7] = literature value, no reference given, cited from earlier work
[8] = inter-patient variability, flat 70 mg dose, this study
[9] = plasma, individual patients 1-8, 3 h iv infusion 70 mg

C/C(=C\c1csc(C)n1)[C@@H]1C[C@@H]2O[C@]2(C)CCC[C@H](C)[C@H](O)[C@@H](C)C(=O)C(C)(C)[C@@H](O)CC(=O)N1 [ixabepilone, 15-desoxy-15-aza-epothilone B]
Radioactivity U/F ratio (urinary recovery relative to faecal recovery) ([1]; individual patients 1-8): 0.48 and 0.29 and 3.05 and 0.24 and 0.31 and 0.39 and 1.97 and 0.30
Radioactivity U/F ratio (urinary recovery relative to faecal recovery) ([1]; mean, patients 4 and 8 not included): 0.33^b
Recovery of ixabepilone in urine ([1]; individual patients 1-8): 4.0 % of dose and 6.12 % of dose and 6.03 % of dose and 4.02 % of dose and 5.07 % of dose and 4.66 % of dose and 7.76 % of dose and 3.32 % of dose and 5.46 % of dose
Recovery of ixabepilone in urine ([1]; mean of 8 patients): 5.30 % of dose
Urinary radioactivity excreted in the first 24 h ([1]; first 24 h): 17 % of dose
Ixabepilone Clrenal ([1]; individual patients 1-8): 1.98 L/h and 1.87 L/h and 1.46 L/h and 1.16 L/h and 1.19 L/h and 1.92 L/h and 0.61 L/h and 1.58 L/h
Share of total urinary ixabepilone excreted in the first 24 h ([1]; of total urinary ixabepilone): 76%
Share of total urinary radioactivity excreted in the first 24 h ([1]; of total urinary radioactivity): 65%
Coefficient of variation for AUCinf of ixabepilone [2]: 46%
Coefficient of variation for Cl of ixabepilone [2]: 38%
Time to maximum plasma concentration ([3]; 3 h infusion, in words): around the end of infusion
clearance ([3]; human, plasma, intravenous, 70 mg, Ixabepilone Cl, mean of 8 patients): 422 mL/min
Vd ([3]; human, plasma, intravenous, 70 mg, Ixabepilone Vss, plasma, mean of 8 patients): 1150 L
Half-life ([3]; human, plasma, intravenous, 70 mg, Ixabepilone t1/2, plasma, mean of 8 patients): > 50 h
Coefficient of variation for AUCinf of ixabepilone [3, 8]: 24%
Coefficient of variation for Cl of ixabepilone [3, 8]: 21%
Ixabepilone AUCinf [3, 9]: 2220 ng·h/mL and 3350 ng·h/mL and 2970 ng·h/mL and 2990 ng·h/mL and 4320 ng·h/mL and 2520 ng·h/mL and 2290 ng·h/mL
Ixabepilone AUClast [3, 9]: 1930 ng·h/mL and 3060 ng·h/mL and 2750 ng·h/mL and 2830 ng·h/mL and 3820 ng·h/mL and 2420 ng·h/mL and 2170 ng·h/mL
Ixabepilone Cl [3, 9]: 31.6 L/h and 20.9 L/h and 23.6 L/h and 23.4 L/h and 16.2 L/h and 27.8 L/h and 30.5 L/h
Ixabepilone Vss [3, 9]: 1520 L and 1635 L and 1275 L and 1174 L and 929 L and 1027 L and 756 L and 912 L
Ixabepilone t1/2 [3, 9]: 71.5 h and 47.2 h and 51.7 h and 53.0 h and 67.4 h and 23.5 h and 36.7 h
Initial distribution phase, duration ([3]; unchanged ixabepilone in plasma): approximately 10 h
Response rate ([4]; hormone-refractory metastatic prostate cancer): 33%
Response rate ([4]; metastatic breast cancer, 6 to 40 mg/m^2 iv over 1 to 3 h): 12–44%
Response rate ([4]; metastatic renal cell carcinoma): 14%
Response rate ([4]; non-small cell lung cancer): 14%
CYP3A4/5 substrate (CYP3A4/5): CYP3A4/5 substrate
Initial distribution phase, duration ([5]; TRA in plasma): approximately 10 h
AUClast ratio (AUClast ixabepilone / AUClast TRA) ([5]; plasma, individual patients 1-8, patient 1 outlier): 0.26 and 0.06 and 1.62^b and 0.25 and 0.19 and 0.12 and 0.18
Stability of labelled drug (autoradiolysis) ([6]; conventional [14C]-levels (100 μCi in a typical human radio-tracer study)): very unstable
Stability of labelled drug (autoradiolysis) ([6]; specific activity of 1.5 μCi/mg): unstable
Stability of labelled drug (autoradiolysis) ([6]; specific activity of less than 10 nCi/mg): stable

CC[C@]1(O)C[C@H]2CN(CCc3c([nH]c4ccccc34)[C@@](C(=O)OC)(c3cc4c(cc3OC)N(C=O)[C@H]3[C@@](O)(C(=O)OC)[C@H](OC(C)=O)[C@]5(CC)C=CCN6CC[C@]43[C@@H]65)C2)C1 [vincristine]
Half-life ([7]; in words): several days

CC[C@]1(O)C[C@@H]2CN(CCc3c([nH]c4ccccc34)[C@@](C(=O)OC)(c3cc4c(cc3OC)N(C)[C@H]3[C@@](O)(C(N)=O)[C@H](O)[C@]5(CC)C=CCN6CC[C@]43[C@@H]65)C2)C1 [vindesine]
Half-life [7]: 12 to 42 h
